From ChEMBL document CHEMBL1145100, “Structure-activity relationship of imidazo[1,2-a]pyridines as ligands for detecting beta-amyloid plaques in the brain” (J Med Chem, 2003)

Tests used:
[1] = system: Mus musculus; experiment: Biodistribution of radioactivity in normal mice (ICR) lung after 2 minutes of intravenous injection of [125I]-16(IMPY); format: ADME, organism-based; details: in vivo
In short: (§1)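 Male ICR mice, 2-3 months old, 20-30 g, under ether anesthesia, given 0.15 mL of 0.1% bovine serum albumin solution containing the [125I] tracer into the tail vein. Killed by cardiac excision at set times after injection. Organs removed and weighed, then gamma-counted. % dose per organ computed against diluted aliquots of the injected material.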

[2] = system: Mus musculus; experiment: Biodistribution of radioactivity in normal mice (ICR) liver after 30 minutes of intravenous injection of [125I]-16(IMPY); format: ADME, organism-based; details: in vivo, 0.5 h; in short: as §1
[3] = system: Mus musculus; experiment: Biodistribution of radioactivity in normal mice (ICR) heart after 24 hours of intravenous injection of [125I]-16(IMPY); format: ADME, organism-based; details: in vivo; in short: as §1
[4] = system: Mus musculus; experiment: Biodistribution of radioactivity in normal mice (ICR) skin after 30 minutes of intravenous injection of [125I]-16(IMPY); format: ADME, organism-based, Zone of skin; details: in vivo, 0.5 h; in short: as §1
[5] = system: Mus musculus; experiment: Biodistribution of radioactivity in normal mice (ICR) brain after 24 hours of intravenous injection of [125I]-16(IMPY); format: ADME, organism-based; details: in vivo; in short: as §1
[6] = system: Mus musculus; experiment: Biodistribution of radioactivity in normal mice (ICR) kidney after 6 hours of intravenous injection of [125I]-16(IMPY); format: ADME, organism-based; details: in vivo; in short: as §1
[7] = system: Mus musculus; experiment: Biodistribution of radioactivity in normal mice (ICR) spleen after 2 hours of intravenous injection of [125I]-16(IMPY); format: ADME, organism-based; details: in vivo; in short: as §1
[8] = system: Mus musculus; experiment: Biodistribution of radioactivity in normal mice (ICR) lung after 1 hour of intravenous injection of [125I]-16(IMPY); format: ADME, organism-based; details: in vivo; in short: as §1
[9] = system: Mus musculus; experiment: Biodistribution of radioactivity in normal mice blood after 24 hours of intravenous injection of [125I]-16(IMPY); format: ADME, organism-based; details: in vivo
In short: (§2)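 Male ICR mice (2-3 months old, 20-30 g) under ether anesthesia; 0.15 mL of 0.1% bovine serum albumin solution containing the iodine-125 tracer injected into the tail vein. Mice killed by cardiac excision at set times. Organs removed, weighed and gamma-counted. Percent dose per organ derived against diluted aliquots of the injectate.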

[10] = system: Mus musculus; experiment: Biodistribution of radioactivity in normal mice (ICR) liver after 2 hours of intravenous injection of [125I]-16(IMPY); format: ADME, organism-based; details: in vivo; in short: as §1
[11] = system: Mus musculus; experiment: Biodistribution of radioactivity in normal mice (ICR) spleen after 2 minutes of intravenous injection of [125I]-16(IMPY); format: ADME, organism-based; details: in vivo; in short: as §1
[12] = system: Mus musculus; experiment: Biodistribution of radioactivity in normal mice (ICR) liver after 24 hours of intravenous injection of [125I]-16(IMPY); format: ADME, organism-based; details: in vivo; in short: as §1
[13] = system: Mus musculus; experiment: Biodistribution of radioactivity in normal mice (ICR) liver after 2 minutes of intravenous injection of [125I]-16(IMPY); format: ADME, organism-based; details: in vivo; in short: as §1
[14] = system: Mus musculus; experiment: Biodistribution of radioactivity in normal mice blood after 1 hour of intravenous injection of [125I]-16(IMPY); format: ADME, organism-based; details: in vivo; in short: as §1
[15] = system: Mus musculus; experiment: Biodistribution of radioactivity in normal mice (ICR) spleen after 30 minutes of intravenous injection of [125I]-16(IMPY); format: ADME, organism-based; details: in vivo, 0.5 h; in short: as §1
[16] = system: Mus musculus; experiment: Biodistribution of radioactivity in normal mice (ICR) muscle after 24 hours of intravenous injection of [125I]-16(IMPY); format: ADME, organism-based, Muscle tissue; details: in vivo; in short: as §1
[17] = system: Mus musculus; experiment: Biodistribution of radioactivity in normal mice blood after 6 hours of intravenous injection of [125I]-16(IMPY); format: ADME, organism-based; details: in vivo; in short: as §2
[18] = system: Mus musculus; experiment: Biodistribution of radioactivity in normal mice (ICR) skin after 24 hours of intravenous injection of [125I]-16(IMPY); format: ADME, organism-based, Zone of skin; details: in vivo; in short: as §1
[19] = system: Mus musculus; experiment: Biodistribution of radioactivity in normal mice (ICR) muscle after 2 hours of intravenous injection of [125I]-16(IMPY); format: ADME, organism-based, Muscle tissue; details: in vivo; in short: as §1
[20] = system: Mus musculus; experiment: Biodistribution of radioactivity in normal mice (ICR) kidney after 2 minutes of intravenous injection of [125I]-16(IMPY); format: ADME, organism-based; details: in vivo; in short: as §1
[21] = system: Mus musculus; experiment: Biodistribution of radioactivity in normal mice (ICR) skin after 1 hour of intravenous injection of [125I]-16(IMPY); format: ADME, organism-based, Zone of skin; details: in vivo; in short: as §1
[22] = system: Mus musculus; experiment: Biodistribution of radioactivity in normal mice (ICR) heart after 30 minutes of intravenous injection of [125I]-16(IMPY); format: ADME, organism-based; details: in vivo, 0.5 h; in short: as §1
[23] = system: Mus musculus; experiment: Biodistribution of radioactivity in normal mice (ICR) kidney after 30 minutes of intravenous injection of [125I]-16(IMPY); format: ADME, organism-based; details: in vivo, 0.5 h; in short: as §1
[24] = system: Mus musculus; experiment: Biodistribution of radioactivity in normal mice (ICR) spleen after 24 hours of intravenous injection of [125I]-16(IMPY); format: ADME, organism-based; details: in vivo; in short: as §1
[25] = system: Mus musculus; experiment: Biodistribution of radioactivity in normal mice (ICR) skin after 2 hours of intravenous injection of [125I]-16(IMPY); format: ADME, organism-based, Zone of skin; details: in vivo; in short: as §1
[26] = system: Mus musculus; experiment: Biodistribution of radioactivity in normal mice (ICR) skin after 2 minutes of intravenous injection of [125I]-16(IMPY); format: ADME, organism-based, Zone of skin; details: in vivo; in short: as §1
[27] = system: Mus musculus; experiment: Biodistribution of radioactivity in normal mice (ICR) kidney after 1 hour of intravenous injection of [125I]-16(IMPY); format: ADME, organism-based; details: in vivo; in short: as §1

SMILES: CN(C)c1ccc(-c2cn3cc(I)ccc3n2)cc1
- Dose/organ [1]: 1.56%
- Dose/organ [2]: 6.32%
- Dose/organ [3]: 0.01%
- Dose/organ [4]: 4.69%
- Dose/organ [5]: 0.02%
- Dose/organ [6]: 0.25%
- Dose/organ [7]: 0.05%
- Dose/organ [8]: 0.34%
- Dose/organ [9]: 0.18%
- Dose/organ [10]: 2.9%
- Dose/organ [11]: 0.4%
- Dose/organ [12]: 0.61%
- Dose/organ [13]: 20.9%
- Dose/organ [14]: 2.5%
- Dose/organ [15]: 0.09%
- Dose/organ [16]: 0.27%
- Dose/organ [17]: 1.4%
- Dose/organ [18]: 0.22%
- Dose/organ [19]: 2.96%
- Dose/organ [20]: 4.75%
- Dose/organ [21]: 4.28%
- Dose/organ [22]: 0.16%
- Dose/organ [23]: 1.51%
- Dose/organ [24]: 0.01%
- Dose/organ [25]: 3.14%
- Dose/organ [26]: 5.72%
- Dose/organ [27]: 1.17%
